Results on two molecules are retold here after article PMC7396962 (Xenobiotica; the fate of foreign compounds in biological …, 2020).

In one data set the test system is MRPs. Nature of the data set: Glucuronide excretion in HeLa1A1 cells with MK571. It is filed as cell-based. The following applies: CA 10 μM, MK571 5 or 20 μM. The gist of the method: (§1)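 HeLa cells overexpressing UGT1A1 grown in DMEM/10% FBS, seeded 2 × 10^5 cells/well and used near 90% confluence after HBSS washes. Exposed at 37 °C to test compound 10 μM in HBSS with inhibitor 5 or 20 μM or vehicle. Medium sampled at 0.5, 1, 1.5 and 2 h; cells lysed at 2 h in 50% methanol. Excretion rate, CLapp (ER/intracellular concentration) and fmet calculated; triplicate.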

In a further data set the target is T1, BCRP (Homo sapiens, UniProt Q9UNQ0).
T1 sequence (Q9UNQ0 1-655): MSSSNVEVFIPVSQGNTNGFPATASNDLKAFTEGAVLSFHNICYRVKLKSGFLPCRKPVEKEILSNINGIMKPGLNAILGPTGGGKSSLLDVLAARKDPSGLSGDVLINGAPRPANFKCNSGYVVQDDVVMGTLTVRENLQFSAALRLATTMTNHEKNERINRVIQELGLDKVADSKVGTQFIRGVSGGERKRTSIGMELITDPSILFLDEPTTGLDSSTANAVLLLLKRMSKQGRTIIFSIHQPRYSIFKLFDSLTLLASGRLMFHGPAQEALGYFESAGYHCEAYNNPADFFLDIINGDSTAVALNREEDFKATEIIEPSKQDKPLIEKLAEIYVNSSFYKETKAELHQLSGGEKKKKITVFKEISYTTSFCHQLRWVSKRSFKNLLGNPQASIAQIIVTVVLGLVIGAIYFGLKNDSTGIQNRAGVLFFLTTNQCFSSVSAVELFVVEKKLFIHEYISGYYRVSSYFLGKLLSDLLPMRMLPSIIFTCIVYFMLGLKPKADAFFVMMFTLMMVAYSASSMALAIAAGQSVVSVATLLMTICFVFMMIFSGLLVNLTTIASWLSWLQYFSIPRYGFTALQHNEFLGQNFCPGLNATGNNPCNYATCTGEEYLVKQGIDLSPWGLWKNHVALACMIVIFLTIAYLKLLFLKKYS
The data set can be described thus: Glucuronide excretion in HeLa1A1 cells with DIPY. It is filed as cell-based. The note with it: CA 10 μM, DIPY 5 or 20 μM. The method in brief:
as §1

`CN(C)C(=O)CCSC(SCCC(=O)O)c1cccc(/C=C/c2ccc3ccc(Cl)cc3n2)c1` (centres unmarked) [MK571]: in the data set with MRPs, the fmet value entry was “significant reduction” and the “intracellular accumulation of glucuronide” value was “elevated”.
Regarding `OCCN(CCO)c1nc(N2CCCCC2)c2nc(N(CCO)CCO)nc(N3CCCCC3)c2n1` [DIPY, dipyridamole], at BCRP, the CA-O-glucuronide excretion entry is listed as “moderate decrease”, the fmet values entry is recorded as “significant decrease” and the “intracellular amounts of glucuronide levels” value is “statistical increase”.
